Results published in ChEMBL document CHEMBL4261585, “Synthesis of 1,2,3-triazole linked 4(3H)-Quinazolinones as potent antibacterial agents against multidrug-resistant Staphylococcus aureus” (Eur J Med Chem, 2018).
Values after ≈ are worked out from the molar mass of the structure shown.

Assays:
[1] = test system: Mycobacteroides abscessus; assay: Antimycobacterial activity against Mycobacterium abscessus by pesto blue-dye based broth microdilution assay; assay type: functional
Pseudomonas aeruginosa = assay: Antibacterial activity against Pseudomonas aeruginosa ATCC 27853 after 16 to 18 hrs by CLSI method; assay type: functional
Procedure, shortened: (§1)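 Broth microdilution MIC per CLSI. A single colony from Mueller-Hinton agar is grown overnight in cation-supplemented Mueller-Hinton broth (37 °C, shaking, 18–24 h). Incubation is 37 °C for 16–18 h. MIC is the lowest concentration with no visible growth. Three independent runs, each in duplicate.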

[2] = Cytotoxicity against African green monkey Vero cells after 72 hrs by MTT assay; assay type: cell-based; settings: chlorocebus sabaeus
Procedure, shortened: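 Vero cells are seeded at ~10³ per well and held 24 h at 37 °C, 5% CO₂. Compound at 100–5 mg/L is then added for 72 h. MTT is added at […], and formazan is dissolved in DMSO and read at 540 nm. CC50 is the lowest concentration giving 50% loss of viability. Doxorubicin is the positive control. Triplicate experiments.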

[3] = test system: Mycobacterium tuberculosis; assay: Antimycobacterial activity against Mycobacterium tuberculosis H37Rv ATCC 27294 after 7 days by pesto blue-dye based broth microdilution assay; assay type: functional; settings: H37Rv ATCC 27294, 168 h
Procedure, shortened: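 Broth microdilution in Middlebrook 7H9 with 10% ADC-Tween-80 (0.2% glycerol, 0.05% Tween-80). Compound is added from 10 mg/mL DMSO stocks as two-fold dilutions, 64–0.5 mg/L. Plates are incubated 7 days at 37 °C and read with PrestoBlue resazurin dye. MIC is the lowest concentration inhibiting visible growth, three replicates in duplicate.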

[4] = test system: Mycolicibacterium fortuitum; assay: Antimycobacterial activity against Mycobacterium fortuitum by pesto blue-dye based broth microdilution assay; assay type: functional
Escherichia coli = assay: Antibacterial activity against Escherichia coli ATCC 25922 after 16 to 18 hrs by CLSI method; assay type: functional; procedure, shortened: as §1
Acinetobacter baumannii = assay: Antibacterial activity against Acinetobacter baumannii BAA-1605 after 16 to 18 hrs by CLSI method; assay type: functional; procedure, shortened: as §1
Mycobacteroides chelonae = assay: Antimycobacterial activity against Mycobacterium chelonae by pesto blue-dye based broth microdilution assay; assay type: functional
Staphylococcus aureus [5] = assay: Antibacterial activity against Staphylococcus aureus ATCC 29213 after 16 to 18 hrs by CLSI method; assay type: functional; procedure, shortened: as §1
Klebsiella pneumoniae = assay: Antibacterial activity against Klebsiella pneumoniae ATCC BAA-1705 after 16 to 18 hrs by CLSI method; assay type: functional; procedure, shortened: as §1
[6] = Selectivity index, ratio of CC50 for African green monkey Vero cells to MIC for Staphylococcus aureus ATCC 29213; assay type: toxicity; settings: read-out: Selectivity Index
Procedure, shortened: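 Selectivity index is calculated as the Vero CC50 divided by the MIC against S. aureus ATCC 29213. CC50 comes from a 72 h MTT assay at 100–5 mg/L. MIC comes from CLSI broth microdilution at ~10⁶ CFU/mL, 37 °C, 16–18 h.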

Staphylococcus aureus [7] = assay: Antibacterial activity against methicillin-resistant Staphylococcus aureus NR119 by CLSI method; assay type: functional
Procedure, shortened: (§2)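 Broth microdilution to CLSI. A single colony from Mueller-Hinton agar is grown overnight in cation-supplemented MHB at 37 °C with shaking, 18–24 h. Levofloxacin is the reference. MIC is the lowest concentration with no visible growth, from three independent runs in duplicate.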

Staphylococcus aureus [8] = assay: Antibacterial activity against methicillin-sensitive Staphylococcus aureus ATCC 29213 by CLSI method; assay type: functional; procedure, shortened: as §2
Staphylococcus aureus [9] = assay: Antibacterial activity against methicillin-resistant Staphylococcus aureus NR10192 by CLSI method; assay type: functional; procedure, shortened: as §2
Staphylococcus aureus [10] = assay: Antibacterial activity against vancomycin-resistant Staphylococcus aureus VRS12 by CLSI method; assay type: functional; procedure, shortened: as §2
Staphylococcus aureus [11] = assay: Antibacterial activity against vancomycin-resistant Staphylococcus aureus VRS4 by CLSI method; assay type: functional; procedure, shortened: as §2
Staphylococcus aureus [12] = assay: Antibacterial activity against methicillin-resistant Staphylococcus aureus NR10186 by CLSI method; assay type: functional; procedure, shortened: as §2
Staphylococcus aureus [13] = assay: Antibacterial activity against vancomycin-resistant Staphylococcus aureus VRS1 by CLSI method; assay type: functional; procedure, shortened: as §2
Staphylococcus aureus [14] = assay: Antibacterial activity against methicillin-resistant Staphylococcus aureus NR10129 by CLSI method; assay type: functional; procedure, shortened: as §2
Staphylococcus aureus [15] = assay: Antibacterial activity against methicillin-resistant Staphylococcus aureus NR10191 by CLSI method; assay type: functional; procedure, shortened: as §2
Staphylococcus aureus [16] = assay: Antibacterial activity against methicillin-resistant Staphylococcus aureus NR10193 by CLSI method; assay type: functional; procedure, shortened: as §2
Staphylococcus aureus [17] = assay: Antibacterial activity against methicillin-resistant Staphylococcus aureus NR10198 by CLSI method; assay type: functional; procedure, shortened: as §2
Staphylococcus aureus [18] = assay: Antibacterial activity against methicillin-resistant Staphylococcus aureus NR10194 by CLSI method; assay type: functional; procedure, shortened: as §2

Compound	MIC [1] [µg/mL]	MIC (Pseudomonas aeruginosa) [µg/mL]	MIC [3] [µg/mL]	MIC [4] [µg/mL]	MIC (Escherichia coli) [µg/mL]	MIC (Acinetobacter baumannii) [µg/mL]	MIC (Mycobacteroides chelonae) [µg/mL]	MIC (Staphylococcus aureus [5]) [µg/mL]	MIC (Klebsiella pneumoniae) [µg/mL]	other results
N#Cc1ccc(/C=C/c2nc3ccccc3c(=O)n2-c2cccc(OCc3cn(-c4ccc(Cl)cc4)nn3)c2)cc1	> 64	> 64	> 64	> 64	> 64	> 64	> 64	0.5 (≈ 0.898 µM)	> 64	CC50 at 72 h [2]: 20 µg/mL (≈ 35.9 µM); selectivity ratio [6]: 40
C[C@@H](O)[C@H]1C(=O)N2C(C(=O)O)=C(S[C@@H]3CN[C@H](C(=O)N(C)C)C3)[C@H](C)[C@H]12 [MEROPENEM]										MIC (Staphylococcus aureus [7]): > 64 µg/mL; MIC (Staphylococcus aureus [8]): 4 µg/mL (≈ 10.4 µM); MIC (Staphylococcus aureus [9]): 64 µg/mL (≈ 167 µM); MIC (Staphylococcus aureus [10]): > 64 µg/mL; MIC (Staphylococcus aureus [11]): > 64 µg/mL; MIC (Staphylococcus aureus [12]): 16 µg/mL (≈ 41.7 µM); MIC (Staphylococcus aureus [13]): > 64 µg/mL; MIC (Staphylococcus aureus [14]): 16 µg/mL (≈ 41.7 µM); MIC (Staphylococcus aureus [15]): > 64 µg/mL; MIC (Staphylococcus aureus [16]): > 64 µg/mL; MIC (Staphylococcus aureus [17]): > 64 µg/mL; MIC (Staphylococcus aureus [18]): 4 µg/mL (≈ 10.4 µM)
Cc1cccc(-n2cc(COc3cccc(-n4c(/C=C/c5ccc(C#N)cc5)nc5ccccc5c4=O)c3)nn2)c1	> 64	> 64	> 64	> 64	> 64	> 64	> 64	0.5 (≈ 0.932 µM)	> 64	CC50 at 72 h [2]: 20 µg/mL (≈ 37.3 µM); selectivity ratio [6]: 40
CN[C@H](CC(C)C)C(=O)N[C@H]1C(=O)N[C@@H](CC(N)=O)C(=O)N[C@H]2C(=O)N[C@H]3C(=O)N[C@H](C(=O)N[C@H](C(=O)O)c4cc(O)cc(O)c4-c4cc3ccc4O)[C@H](O)c3ccc(c(Cl)c3)Oc3cc2cc(c3O[C@@H]2O[C@H](CO)[C@@H](O)[C@H](O)[C@H]2O[C@H]2C[C@](C)(N)[C@H](O)[C@H](C)O2)Oc2ccc(cc2Cl)[C@H]1O [VANCOMYCIN]										MIC (Staphylococcus aureus [10]): > 64 µg/mL; MIC (Staphylococcus aureus [11]): > 64 µg/mL; MIC (Staphylococcus aureus [13]): > 64 µg/mL
N#Cc1ccc(/C=C/c2nc3ccccc3c(=O)n2-c2cccc(OCc3cn(Cc4ccc([N+](=O)[O-])cc4)nn3)c2)cc1	> 64	> 64	> 64	> 64	> 64	> 64	> 64	2 (≈ 3.44 µM)	> 64	
C[C@H]1COc2c(N3CCN(C)CC3)c(F)cc3c(=O)c(C(=O)O)cn1c23.C[C@H]1COc2c(N3CCN(C)CC3)c(F)cc3c(=O)c(C(=O)O)cn1c23.O [LEVOFLOXACIN]		0.5						0.125	64	MIC (Staphylococcus aureus [7]): 16 µg/mL; MIC (Staphylococcus aureus [8]): 0.5 µg/mL; MIC (Staphylococcus aureus [9]): 8 µg/mL; MIC (Staphylococcus aureus [10]): 32 µg/mL; MIC (Staphylococcus aureus [11]): > 64 µg/mL; MIC (Staphylococcus aureus [12]): 8 µg/mL; MIC (Staphylococcus aureus [13]): 32 µg/mL; MIC (Staphylococcus aureus [14]): 0.5 µg/mL; MIC (Staphylococcus aureus [15]): 32 µg/mL; MIC (Staphylococcus aureus [16]): 32 µg/mL; MIC (Staphylococcus aureus [17]): 32 µg/mL; MIC (Staphylococcus aureus [18]): 0.5 µg/mL
COc1ccc(-n2cc(COc3cccc(-n4c(/C=C/c5ccc(C#N)cc5)nc5ccccc5c4=O)c3)nn2)cc1	> 64	> 64	> 64	> 64	> 64	> 64	> 64	4 (≈ 7.24 µM)	> 64	
N#Cc1ccc(/C=C/c2nc3ccccc3c(=O)n2-c2cccc(OCc3cn(-c4cccc(C(=O)O)c4)nn3)c2)cc1	> 64	> 64	> 64	> 64	> 64	> 64	> 64	4 (≈ 7.06 µM)	> 64	
Cc1nc2ccccc2c(=O)n1-c1cccc(-n2cc(-c3ccccc3)nn2)c1	> 64	> 64	> 64	> 64	> 64	> 64	> 64	> 64	> 64	
Cc1cccc2c(=O)n(-c3cccc(OCc4cn(-c5cccc(Cl)c5)nn4)c3)c(C)nc12	> 64	> 64	> 64	> 64	> 64	> 64	> 64	> 64	> 64	
O=c1c2ccccc2nc(/C=C/c2ccc(Cl)cc2)n1-c1cccc(OCc2cn(-c3cccc(F)c3)nn2)c1	> 64	> 64	> 64	> 64	> 64	> 64	> 64	4 (≈ 7.27 µM)	> 64	
Cc1nc2ccccc2c(=O)n1-c1cccc(OCc2cn(-c3cccc(O)c3)nn2)c1	> 64	> 64	> 64	> 64	> 64	> 64	> 64	> 64	> 64	
Cc1nc2ccccc2c(=O)n1-c1cccc(OCc2cn(-c3cccc(Cl)c3)nn2)c1	> 64	> 64	> 64	> 64	> 64	> 64	> 64	> 64	> 64	
COc1ccc(Cn2cc(COc3cccc(-n4c(/C=C/c5ccc(C#N)cc5)nc5ccccc5c4=O)c3)nn2)cc1	> 64	> 64	> 64	> 64	> 64	> 64	> 64	0.5 (≈ 0.882 µM)	> 64	
Cc1nc2ccccc2c(=O)n1-c1cccc(OCc2cn(-c3ccc(F)c(Cl)c3)nn2)c1	> 64	> 64	> 64	> 64	> 64	> 64	> 64	> 64	> 64	
Cc1nc2ccccc2c(=O)n1-c1cccc(OCc2cn(-c3ccc(O)cc3)nn2)c1	> 64	> 64	64 (≈ 150 µM)	> 64	> 64	> 64	> 64	> 64	> 64	
